Reference: ChEMBL document CHEMBL1641417, “Cytotoxicity and topoisomerase I/II inhibition of glycosylated 2-phenyl-indoles, 2-phenyl-benzo[b]thiophenes and 2-phenyl-benzo[b]furans” (Bioorg Med Chem, 2011)
Calls of active or inactive are those of the source. The rule behind the calls is not given here.

Experiments:
[1] = Cytotoxicity against mouse NIH/3T3 cells after 3 days by MTS assay; assay type: cell-based; conditions: NIH3T3, 72 h
Procedure, shortened: (§1)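 Non-tumour cells were CRL-7761 human skin, Vero monkey kidney (DMEM high glucose, 5% FBS, 10 mM HEPES) and NIH/3T3 mouse (DMEM, 10% calf serum). Cells were seeded, left 24 h, then switched to serum-free DMEM-F12 with albumin, transferrin and insulin, with or without compound. Exposure was 3 days at 37 °C.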

HepG2 [2] = assay: Cytotoxicity against human HepG2 cells assessed as cell viability at 25 uM after 24 hrs by MTS assay; assay type: functional; conditions: HepG2, 24 h, read-out: Activity
Nucleic Acid = assay: Binding affinity to DNA by ethidium bromide staining-based FID assay; design: concentration or dose not given beside the values
HepG2 [3] = assay: Cytotoxicity against human HepG2 cells at 25 uM after 72 hrs by MTS assay
[4] = Cytotoxicity against human CRL7761 cells after 3 days by MTS assay; assay type: cell-based; conditions: 72 h; procedure, shortened: as §1
Vero = assay: Cytotoxicity against african green monkey Vero cells after 3 days by MTS assay; assay type: cell-based; conditions: Chlorocebus sabaeus, 72 h; procedure, shortened: as §1
MCF7 [5] = assay: Cytotoxicity against human MCF7 cells assessed as cell viability at 25 uM after 72 hrs by MTS assay; conditions: MCF7, 72 h
HT-29 [6] = assay: Cytotoxicity against human HT-29 cells assessed as cell viability at 25 uM after 72 hrs by MTS assay; conditions: HT-29, 72 h
HT-29 [7] = assay: Cytotoxicity against human HT-29 cells after 72 hrs by MTS assay; conditions: HT-29, 72 h
HepG2 [8] = assay: Cytotoxicity against human HepG2 cells after 72 hrs by MTS assay; conditions: HepG2, 72 h
[9] = biological target: DNA topoisomerase 2-alpha (Homo sapiens) (UniProt P11388); assay: Inhibition of human recombinant DNA topoisomerase 2alpha-mediated DNA cleavage assessed as decrease in relaxation of supercoiled plasmid substrate DNA at 100 uM after 30 mins by agarose gel electrophoresis
HT-29 [10] = assay: Cytotoxicity against human HT-29 cells at 25 uM after 72 hrs by MTS assay
MCF7 [11] = assay: Cytotoxicity against human MCF7 cells at 25 uM after 72 hrs by MTS assay
[12] = biological target: T1, DNA topoisomerase 1 (Homo sapiens) (UniProt P11387); assay: Inhibition of human recombinant DNA topoisomerase 1-mediated DNA cleavage assessed as decrease in relaxation of supercoiled plasmid substrate DNA at 100 uM after 30 mins by agarose gel electrophoresis
T1 sequence (whole entry): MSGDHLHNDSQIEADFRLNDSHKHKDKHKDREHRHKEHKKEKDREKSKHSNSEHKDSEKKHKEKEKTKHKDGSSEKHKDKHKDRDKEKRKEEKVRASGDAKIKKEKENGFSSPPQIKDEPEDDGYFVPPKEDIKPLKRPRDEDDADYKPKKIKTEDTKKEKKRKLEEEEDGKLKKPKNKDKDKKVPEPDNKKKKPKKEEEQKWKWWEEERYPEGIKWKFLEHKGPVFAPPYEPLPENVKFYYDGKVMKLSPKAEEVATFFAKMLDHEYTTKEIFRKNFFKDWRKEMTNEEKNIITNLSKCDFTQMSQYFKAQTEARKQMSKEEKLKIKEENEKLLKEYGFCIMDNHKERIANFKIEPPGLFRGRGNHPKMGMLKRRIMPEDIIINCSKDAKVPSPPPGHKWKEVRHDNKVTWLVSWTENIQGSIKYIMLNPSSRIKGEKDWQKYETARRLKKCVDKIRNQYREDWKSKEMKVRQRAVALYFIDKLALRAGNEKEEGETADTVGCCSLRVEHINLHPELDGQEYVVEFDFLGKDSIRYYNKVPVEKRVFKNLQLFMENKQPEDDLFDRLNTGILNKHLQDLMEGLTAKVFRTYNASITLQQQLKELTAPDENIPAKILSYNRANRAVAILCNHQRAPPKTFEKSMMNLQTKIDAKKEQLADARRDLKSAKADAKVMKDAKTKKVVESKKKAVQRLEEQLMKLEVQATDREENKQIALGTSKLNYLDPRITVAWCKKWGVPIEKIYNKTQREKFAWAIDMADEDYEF

MCF7 [13] = assay: Cytotoxicity against human MCF7 cells after 72 hrs by MTS assay; conditions: MCF7, 72 h
HT-29 [14] = assay: Cytotoxicity against human HT-29 cells assessed as cell viability at 100 uM after 72 hrs by MTS assay; conditions: HT-29, 72 h
HepG2 [15] = assay: Cytotoxicity against human HepG2 cells assessed as cell viability at 100 uM after 72 hrs by MTS assay; conditions: HepG2, 72 h
MCF7 [16] = assay: Cytotoxicity against human MCF7 cells assessed as cell viability at 100 uM after 72 hrs by MTS assay; conditions: MCF7, 72 h
[17] = biological target: DNA topoisomerase 2-alpha (Homo sapiens) (UniProt P11388); assay: Inhibition of human recombinant DNA topoisomerase 2alpha-mediated DNA cleavage assessed as decrease in relaxation of supercoiled plasmid substrate DNA at 20 uM after 30 mins by agarose gel electrophoresis

Chain of DNA topoisomerase 2-alpha (Homo sapiens) (P11388 whole entry): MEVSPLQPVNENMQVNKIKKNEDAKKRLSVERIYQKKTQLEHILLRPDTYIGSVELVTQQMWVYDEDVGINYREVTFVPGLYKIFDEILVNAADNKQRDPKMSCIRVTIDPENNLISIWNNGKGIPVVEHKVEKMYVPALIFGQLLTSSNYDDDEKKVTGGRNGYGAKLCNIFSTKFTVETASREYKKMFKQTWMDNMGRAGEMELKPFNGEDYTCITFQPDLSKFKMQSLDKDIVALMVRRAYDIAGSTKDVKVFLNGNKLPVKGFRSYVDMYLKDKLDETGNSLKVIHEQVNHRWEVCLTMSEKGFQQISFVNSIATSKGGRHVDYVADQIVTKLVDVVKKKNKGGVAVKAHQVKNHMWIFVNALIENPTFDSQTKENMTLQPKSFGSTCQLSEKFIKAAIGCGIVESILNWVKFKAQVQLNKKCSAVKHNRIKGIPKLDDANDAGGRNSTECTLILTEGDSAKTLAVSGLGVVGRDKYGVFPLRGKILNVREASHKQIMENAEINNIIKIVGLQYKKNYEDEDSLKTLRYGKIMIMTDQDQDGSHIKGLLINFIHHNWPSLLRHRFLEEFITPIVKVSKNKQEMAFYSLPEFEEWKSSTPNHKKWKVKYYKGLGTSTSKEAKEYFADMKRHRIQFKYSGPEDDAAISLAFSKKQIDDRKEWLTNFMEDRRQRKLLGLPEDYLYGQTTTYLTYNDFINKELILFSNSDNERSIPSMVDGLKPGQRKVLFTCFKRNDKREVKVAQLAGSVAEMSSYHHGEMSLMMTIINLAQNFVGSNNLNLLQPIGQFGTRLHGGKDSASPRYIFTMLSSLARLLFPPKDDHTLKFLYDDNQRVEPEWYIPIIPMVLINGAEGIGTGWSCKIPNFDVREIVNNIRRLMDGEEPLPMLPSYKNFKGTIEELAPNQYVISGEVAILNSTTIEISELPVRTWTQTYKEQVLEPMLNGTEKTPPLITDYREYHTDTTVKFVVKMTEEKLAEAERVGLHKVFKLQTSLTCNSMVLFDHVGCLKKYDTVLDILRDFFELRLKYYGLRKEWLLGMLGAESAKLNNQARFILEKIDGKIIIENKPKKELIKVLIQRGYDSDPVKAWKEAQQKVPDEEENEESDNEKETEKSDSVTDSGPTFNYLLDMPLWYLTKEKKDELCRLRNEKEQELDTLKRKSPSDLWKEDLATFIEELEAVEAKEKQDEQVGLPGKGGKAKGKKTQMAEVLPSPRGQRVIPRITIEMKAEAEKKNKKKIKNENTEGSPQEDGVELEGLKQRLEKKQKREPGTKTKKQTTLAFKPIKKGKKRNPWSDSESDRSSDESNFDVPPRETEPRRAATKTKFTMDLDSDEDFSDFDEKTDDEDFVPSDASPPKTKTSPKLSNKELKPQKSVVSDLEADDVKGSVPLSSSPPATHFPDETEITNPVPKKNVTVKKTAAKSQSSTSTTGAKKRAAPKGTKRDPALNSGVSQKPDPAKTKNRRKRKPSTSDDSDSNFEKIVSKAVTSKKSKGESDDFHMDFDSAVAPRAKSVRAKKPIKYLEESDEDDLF

Compound	IC50 [1]	viability at 25 µM (HepG2 [2])	Activity (Nucleic Acid)	Activity (HepG2 [3])	IC50 [4]	IC50 (Vero)	viability at 25 µM (MCF7 [5])	viability at 25 µM (HT-29 [6])	IC50 (HT-29 [7])	IC50 (HepG2 [8])	inhibition [9]	Activity (HT-29 [10])	Activity (MCF7 [11])	inhibition [12]	IC50 (MCF7 [13])	viability at 100 µM (HT-29 [14])	viability at 100 µM (HepG2 [15])	viability at 100 µM (MCF7 [16])	inhibition [17]
C[C@@H]1O[C@@H](OCC#Cc2c(-c3ccccc3)sc3ccccc23)C[C@H](N)[C@@H]1O	5.7 µM	< 1%	67.5%	100%	22.2 µM	9.4 µM	< 1%	< 1%	2.6 µM	6 µM	5.8%	100%	100%	36.9%	7.1 µM				
C[C@@H]1O[C@@H](OCC#Cc2c(-c3ccccc3)sc3ccccc23)C[C@H](N)[C@H]1O		2%	73.6%	100%			2%	< 1%	10.9 µM	17.2 µM	22.2%	100%	100%	32.2%	15.8 µM				
C[C@@H]1O[C@@H](OCC#Cc2c(-c3ccccc3)oc3ccccc23)CC[C@@H]1N	3.7 µM	< 1%	68.5%	100%	> 25 µM	10.9 µM	< 1%	< 1%	6.5 µM	7.9 µM	0%	100%	100%	20.2%	10.3 µM				
c1ccc(-c2cc3ccccc3[nH]2)cc1 [2-PHENYL-1H-INDOLE]																75%	71%	72%	
OCC#Cc1c(-c2ccccc2)oc2ccccc12		88%					86%	86%								< 1%	< 1%	2%	
C[C@@H]1O[C@@H](OCC#Cc2c(-c3ccccc3)[nH]c3ccccc23)C[C@H](N)[C@@H]1O		< 1%	76.7%	100%			< 1%	< 1%	14 µM	12.9 µM	7.1%	100%	100%	8.8%	15.9 µM				
C#CCO[C@H]1C[C@H](N)[C@@H](O)[C@H](C)O1																91%	105%	123%	
c1ccc(-c2cc3ccccc3o2)cc1																80%	88%	107%	
C#CCO[C@H]1C[C@H](N)[C@H](O)[C@H](C)O1																96%	101%	109%	
Ic1c(-c2ccccc2)[nH]c2ccccc12																91%	91%	103%	
Cc1ccc(S(=O)(=O)n2c(-c3ccccc3)c(C#CCO)c3ccccc32)cc1		58%		100%			87%	26%				100%	100%			9%	37%	55%	
C#CCO[C@H]1CC[C@H](N)[C@H](C)O1																99%	112%	107%	
C[C@@H]1O[C@@H](OCC#Cc2c(-c3ccccc3)[nH]c3ccccc23)CC[C@@H]1N	14.7 µM	< 1%	78.4%	100%	24 µM	20.5 µM	< 1%	< 1%	9.2 µM	11.4 µM	39.5%	100%	100%	4%	10.8 µM				
c1ccc(-c2cc3ccccc3s2)cc1																81%	88%	113%	
C[C@@H]1O[C@@H](OCC#Cc2c(-c3ccccc3)sc3ccccc23)CC[C@@H]1N	9.8 µM	< 1%	79.9%	100%	> 25 µM	18.1 µM	< 1%	< 1%	5.9 µM	8.8 µM	16.4%	100%	100%	7.9%	7.1 µM				
Cc1ccc(S(=O)(=O)n2c(-c3ccccc3)c(I)c3ccccc32)cc1																82%	90%	114%	
OCC#Cc1c(-c2ccccc2)sc2ccccc12		97%					90%	68%								8%	17%	37%	
C[C@@H]1O[C@@H](OCC#Cc2c(-c3ccccc3)[nH]c3ccccc23)C[C@H](N)[C@H]1O		< 1%	76.5%	100%			2%	7%	19.3 µM	16.2 µM	55.5%		100%	8.2%	17.3 µM				inactive
OCC#Cc1c(-c2ccccc2)[nH]c2ccccc12		87%		100%			121%	81%				100%	100%			79%	87%	109%	
Cc1ccc(S(=O)(=O)n2c(-c3ccccc3)cc3ccccc32)cc1		54%						39%								12%	37%	71%	
C[C@@H]1O[C@@H](OCC#Cc2c(-c3ccccc3)oc3ccccc23)C[C@H](N)[C@H]1O	6.5 µM	< 1%	50.5%	100%	> 25 µM	10.6 µM	< 1%	< 1%	6.5 µM	7.7 µM	5.5%	100%	100%	25.5%	5.4 µM				
Ic1c(-c2ccccc2)oc2ccccc12																97%	84%	128%	
